CHRM1 PAM = human CHRM1 positive allosteric modulation; P11229; CHO-K1 hM1, Fluo-8 calcium fluorescence, ACh EC20; 0% = ACh EC20, 100% = maximal ACh; activation, % at 3 µM; 360,000 compounds, 0.088% hits; AID 588819; in the data active means activation above about 19%, passing the limit was not always enough
TAAR1 antagonist = human TAAR1 antagonism; Q96RJ0; CHO RD-HGA16 TAAR1, Fluo-8 calcium fluorescence, antagonist; inhibition, % at 3 µM; 360,000 compounds, 1.5% hits; AID 624466;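 active means inhibition above a per-plate cutoff, the mean inhibition of test compounds on that plate plus 3 SD, cut at about 49% in these data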;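 further: 0% = DMSO plus EC80 beta-PEA response and 100% = DMSO alone without agonist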
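Assay system: RD-HGA16 CHO cells with stable hTAAR1 and Gα16 / Reagent: EC80 β-phenethylamine stimulus / Doses: 3 µM, single point / Timing: dye loading 75 min at 37 °C, then 30 min room temperature / Measured by: Fluo-8 intracellular calcium dye fluorescence, real-time kinetic reads / Controls: vehicle wells and EC80 agonist wells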
CHRM1 antagonist = blocks human M1 muscarinic receptor; P11229; CHO-K1 hM1, Fluo-8 calcium fluorescence, ACh EC80 antagonist; inhibition, % at 3 µM; 360,000 compounds, 1.3% hits;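 active means percent inhibition above its own plate's cutoff, namely the mean of that plate's compound wells plus 3 SD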;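 further: peak over basal fluorescence ratio during 140 s after agonist addition; 0% = ACh EC80 plus DMSO and 100% = DMSO alone without agonist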
CHRM1 agonist = agonists of human M1 muscarinic receptor | P11229 | CHO-K1 hM1, Fluo-8 calcium fluorescence, agonist mode; 0% DMSO, 100% acetylcholine EC100 | activation, % at 3 µM | 360,000 compounds, 0.33% hits | AID 588814;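 active means activation above the run's mean compound activation plus 3 SD, cut at about 16% in these data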;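 further: peak over basal fluorescence ratio within a 140 s kinetic read after compound addition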
TAAR1 agonist = human TAAR1 agonism; Q96RJ0; CHO RD-HGA16 TAAR1, Fluo-8 calcium fluorescence; vehicle wells 0%, saturating PEA agonist 100%; activation, % at 3 µM; 360,000 compounds, 0.99% hits; AID 624467;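 active means activation above the mean activation of all test compounds in the run plus 3 SD, cut at about 38% in these data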
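Test system: RD-HGA16 (CHO) cells co-expressing Gα16 and hTAAR1; dosing: one-point dosing at 3 µM (nominal); timing: 17-24 h seeding, 75 min 37 °C dye, 30 min RT; signal: kinetic Fluo-8 calcium fluorescence; read-out basis: % activation relative to PEA EC100 response; controls: DMSO and PEA EC100; replicates: n 1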
HTR2A ag = activates the mouse 5-HT2A serotonin receptor | P35363 | 360,000 compounds, 0.66% hits | AID 624169 | CHO-K1 mHTR2A beta-arrestin complementation, luminescence; percent of 30 µM serotonin response | activation, % at 7.6 µM;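 active means activation above a run cutoff, the mean activation of all tested compounds plus 3 SD, cut at about 14% in these data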;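 further: 0% = plate median of compound wells and 100% = 30 µM serotonin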
Target sequence (P35363 whole entry, looked up): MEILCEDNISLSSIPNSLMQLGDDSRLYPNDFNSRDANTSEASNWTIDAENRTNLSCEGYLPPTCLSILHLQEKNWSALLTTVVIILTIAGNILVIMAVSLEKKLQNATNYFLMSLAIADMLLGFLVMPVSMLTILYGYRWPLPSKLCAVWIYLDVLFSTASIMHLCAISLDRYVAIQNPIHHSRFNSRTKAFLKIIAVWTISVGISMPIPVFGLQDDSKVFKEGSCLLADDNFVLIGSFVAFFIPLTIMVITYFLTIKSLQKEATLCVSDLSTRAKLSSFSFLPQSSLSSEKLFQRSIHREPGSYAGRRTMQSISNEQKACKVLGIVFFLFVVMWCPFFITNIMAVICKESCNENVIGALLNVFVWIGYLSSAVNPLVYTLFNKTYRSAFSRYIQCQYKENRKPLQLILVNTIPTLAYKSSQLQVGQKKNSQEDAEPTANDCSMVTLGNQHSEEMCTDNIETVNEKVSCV
nonsel antag count = nonselective antagonism, TAAR1 counter-screen; shares compounds with TAAR1 antagonist; counterscreen cell line, calcium fluorescence, antagonist mode; inhibition, % at 3 µM; 2,400 compounds, 77% hits; AID 651780; in the data active means inhibition above about 22%;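 further: CHO-Ga16 host cells stimulated with ATP at an EC80 level; 0% = agonist EC80 plus vehicle and 100% = vehicle without agonist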
TAAR1 antag conf = human TAAR1 antagonism, confirmed; shares compounds with TAAR1 antagonist; TAAR1-expressing cells, fluorescence antagonist read-out; inhibition, % at 3 µM; 2,400 compounds, 40% hits; AID 651785; in the data active means inhibition above about 49%;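 further: CHO-Ga16 host cells challenged with agonist PEA near its EC80; 0% = agonist at EC80 plus vehicle and 100% = vehicle with no agonist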
Ga16 nonsel ag = nonselective Ga16 agonist in TAAR1 antagonist counter-screen | shares compounds with TAAR1 antagonist | Ga16-expressing cells, calcium fluorescence, agonist counterscreen | activation, % at 3 µM | 2,400 compounds, 18% hits | AID 651953; in the data active means activation above about 12%;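 further: 0% = vehicle wells and 100% = saturating stimulus response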
TAAR1 ag counter = counter-screen for human TAAR1 antagonists: TAAR1 agonists; shares compounds with TAAR1 antagonist; hTAAR1 cell line, fluorescence activation, agonist mode; activation, % at 3 µM; 2,400 compounds, 2% hits; in the data active means activation above about 37%;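 further: CHO cells stably expressing TAAR1 with calcium dye readout; 0% = DMSO vehicle and 100% = full agonist response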
* = called active by the depositor; · = no result given. The list is not random: actives were taken first. Their share in the collection is about 3.9%.

SMILES	CHRM1 PAM	TAAR1 antagonist	CHRM1 antagonist	CHRM1 agonist	TAAR1 agonist	HTR2A ag	nonsel antag count	TAAR1 antag conf	Ga16 nonsel ag	TAAR1 ag counter
COc1ccc(NC(=O)COC(=O)Cn2cnc3ccccc32)cc1	5	-12	0	-4	4	8	·	·	·	·
O=C(CCCCC(=O)NCCc1ccccc1)NCCc1ccccc1	3	2	-6	-2	10	1	·	·	·	·
O=C(N/N=C/c1sc(=O)n(Cc2ccc(Br)cc2)c1Cl)c1ccco1	6	81*	-3	0	27	-6	39*	77*	17*	27
O=C(c1ccncc1)c1ccc(N2CCN(C3CC(=O)N(Cc4ccccc4)C3=O)CC2)cc1 (configuration not stated)	-18	51*	10	-1	27	4	26*	27	11	10
COc1ccc(CCNC(=O)C2C3CCC(C3)C2C(=O)O)cc1OC (configuration not stated)	-2	-16	-4	-4	22	0	·	·	·	·
O=C(c1ccc(S(=O)(=O)Cc2ccccc2Cl)c([N+](=O)[O-])c1)N1CCN(c2ccccn2)CC1	-4	69*	8	-3	17	0	38*	53*	15*	14
CCOc1ccc2[nH]c(=O)c(CN(Cc3cccs3)Cc3nnnn3C(C)(C)CC)cc2c1	-5	55*	-4	-1	12	1	13	37	5	14
COc1ccc(/C=C2\CN(Cc3ccccc3)C/C(=C\c3ccc(OC)c(O)c3)C2=O)cc1O	-16	71*	28*	-2	14	-4	29*	51*	10	12
COc1ccc(C(=O)Nc2cccc(/C=C/c3nc4ccccc4c(=O)[nH]3)c2)cc1	0	55*	7	-4	13	2	16	38	7	4
COc1cc(NC(=O)c2cc3ccccc3o2)ccc1NC(=O)c1ccco1	-6	64*	6	4	15	-2	26*	51*	8	14
O=C(CCCCCN1C(=O)[C@@H]2Cc3ccccc3CN2C1=O)Nc1cccc(F)c1	-17	67*	25	3	8	1	42*	60*	13*	10
O=C(COc1cc(F)ccc1[N+](=O)[O-])Nc1cccc(S(=O)(=O)NC2=NCCC2)c1	-6	17	7	-2	7	4	·	·	·	·
c1ccc(Cn2c3ccccc3c3nnc(SCCN4CCCCC4)nc32)cc1	-23	-21	29	-10	0	-8	·	·	·	·
COc1cc(C(=O)OCC(=O)NC2CCCCCC2)ccc1OCC(C)C	1	-6	1	1	1	-2	·	·	·	·
COc1ccc(CCNc2oc(COc3ccccc3F)nc2C#N)cc1OC	-5	59*	-15	0	16	-5	37*	49*	12*	10
CCN1C(=O)C(CC(=O)Nc2ccc(OC)cc2)N(CCc2ccc(F)cc2)C1=S (configuration not stated)	-11	69*	36	-5	11	1	42*	59*	13*	12
Nc1ncnc2c1ncn2[C@@H]1O[C@H](CNS(=O)(=O)c2ccc3c(c2)CCN(C(=O)C(F)(F)F)C3)[C@@H](O)[C@H]1O	3	-14	-8	-4	1	-1	·	·	·	·
Cc1cc(/C=N\NC(=O)CC(=O)NC2CCCCC2)c(C)n1-c1ccc(Cl)c(Cl)c1	5	56*	-5	-3	14	1	16	71*	10	31
COc1ccccc1N(C)S(=O)(=O)c1ccc(C(=O)NCC(c2ccco2)N2CCCCC2)cc1 (configuration not stated)	-4	8	6	-7	2	-16	·	·	·	·
CCCCN1C(=O)c2ccc(C(=O)Nc3ccc(C)c(S(=O)(=O)N(C)C)c3)cc2C1=O	-12	68*	18	-2	12	-3	50*	54*	13*	9
CCCN(C(=O)c1cccc(S(=O)(=O)N2CCN(C)CC2)c1)c1c(N)n(Cc2ccccc2)c(=O)[nH]c1=O	-2	-4	12	-3	2	-1	·	·	·	·
CCC1c2ccccc2C(=O)C1C(N)=O (configuration not stated)	0	-21	-2	2	2	0	·	·	·	·
COc1ccccc1N(C)S(=O)(=O)c1ccc(C(=O)Nc2cc(OC)c(OC)c(OC)c2)cc1	-6	57*	6	-1	14	5	23*	34	10	7
C/C(=N\NC(=O)c1cc(O)ccc1O)c1cccc(NC(=O)c2cccc(Cl)c2)c1	4	45	-3	-2	19	5	·	·	·	·
CCOCCCNC(=O)c1ccc(CS(=O)(=O)Cc2cccc(C)c2)o1	3	1	-23	-1	12	0	·	·	·	·
SMILES	CHRM1 PAM	TAAR1 antagonist	CHRM1 antagonist	CHRM1 agonist	TAAR1 agonist	HTR2A ag	nonsel antag count	TAAR1 antag conf	Ga16 nonsel ag	TAAR1 ag counter
CCCCNC(=O)Nc1ccc2c(c1)N(C)C(=O)c1ccccc1S2	3	-6	-6	-1	11	-10	·	·	·	·
c1ccc2cc(C3CCCCC3)ncc2c1	5	16	-2	-5	7	2	·	·	·	·
COCCNc1nc(Oc2ccc(NC(C)=O)cc2)c2sc(-c3ccccc3)cc2n1	9	55*	-10	-1	8	-1	52*	50*	9	8
COc1cc(CNCCO)cc(Cl)c1OCc1ccccc1Cl	10	-8	-7	0	14	-3	·	·	·	·
CC1(C)OC(=O)C2=C(C[C@@H](C3CCCCC3)O[C@H]2c2ccc(Cl)cc2)O1	-10	50*	-28	-6	5	3	4	13	7	14
CCC1CN(C(=O)N2CCC(C(=O)NCc3ccco3)CC2)c2cc(C)ccc2O1 (configuration not stated)	-3	50*	8	-1	14	-1	28*	49*	9	9
CC(C)C(=O)NC(=S)Nc1ccccc1N1CCN(C(=O)c2ccc(Cl)cc2)CC1	10	81*	-14	-1	17	3	38*	58*	14*	15
NC(=O)C1CCN(c2ncnc3c2c(-c2ccccc2)cn3-c2ccccc2)CC1	1	64*	-7	2	8	-2	25*	41	9	8
O=C(N/N=C\c1ccc(COc2ccc([N+](=O)[O-])cc2)o1)c1cccc(Cl)c1	-10	56*	0	0	16	-3	26*	42	4	5
O=c1[nH]c(CSc2nnc(-c3cccnc3)n2C2CCCCC2)nc2ccccc12	-8	65*	23	5	23	5	28*	56*	11	14

Compound activity as filed in PubChem BioAssay.
